Source: ChEMBL document CHEMBL3853327 (J Med Chem, 2016)

What was measured:
[1] = system: Human immunodeficiency virus 1; test: Antiviral activity against HIV1 3B harboring reverse transcriptase F227L/V106A double mutant infected in human MT4 cells assessed as protection against virus induced cytotoxicity after 5 days by MTT assay; format: functional, cell-based; details: Human immunodeficiency virus 1, 3B, MT4, 120 h
Method in brief: (§1)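 MTT cytopathicity assay in MT-4 cells (6 × 10^5 cells/mL). Compounds serially diluted 5-fold in triplicate wells, run in parallel on infected and mock-infected cells. Virus added at 100−300 CCID50 per well. Viability read spectrophotometrically at 540 and 690 nm after 5 days, using the median OD of three wells. EC50 is the concentration giving 50% protection from viral cytopathogenicity.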

[2] = Selectivity index, ratio of CC50 for human mock-infected MT4 cells to EC50 for HIV1 RES056 harboring reverse transcriptase K103N/Y181C double mutant infected in human MT4 cells; format: toxicity, cell-based; details: MT4 cells (mock-infected for CC50, HIV-1 infected for EC50)
Method in brief: (§2)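 Selectivity index is CC50/EC50. CC50 is the concentration that reduces OD540 of mock-infected MT-4 cells by 50% in the 5-day MTT assay. EC50 is the 50% protection from virus-induced cytopathicity, measured in parallel on infected wells.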

[3] = Selectivity index, ratio of CC50 for human mock-infected MT4 cells to EC50 for HIV1 3B harboring reverse transcriptase Y181C mutant infected in human MT4 cells; format: toxicity, cell-based; details: MT4 cells (mock-infected for CC50, HIV-1 infected for EC50); method in brief: as §2
[4] = Selectivity index, ratio of CC50 for human mock-infected MT4 cells to EC50 for HIV1 3B harboring reverse transcriptase L100I mutant infected in human MT4 cells; format: toxicity, cell-based; details: MT4 cells (mock-infected for CC50, HIV-1 infected for EC50); method in brief: as §2
[5] = Selectivity index, ratio of CC50 for human mock-infected MT4 cells to EC50 for HIV1 3B harboring reverse transcriptase K103N mutant infected in human MT4 cells; format: toxicity, cell-based; details: MT4 cells (mock-infected for CC50, HIV-1 infected for EC50); method in brief: as §2
[6] = system: Human immunodeficiency virus 1; test: Antiviral activity against HIV1 3B harboring reverse transcriptase K103N mutant infected in human MT4 cells assessed as protection against virus induced cytotoxicity after 5 days by MTT assay; format: functional, cell-based; details: Human immunodeficiency virus 1, 3B, MT4, 120 h; method in brief: as §1
[7] = Antiviral activity against HIV2 ROD harboring reverse transcriptase infected in human MT4 cells assessed as protection against virus induced cytotoxicity after 5 days by MTT assay; format: functional, cell-based, Human immunodeficiency virus type 2 (ISOLATE ROD); details: Human immunodeficiency virus 2, MT4, 120 h; method in brief: as §1
[8] = system: Human immunodeficiency virus 1; test: Antiviral activity against HIV1 3B harboring reverse transcriptase Y188L mutant infected in human MT4 cells assessed as protection against virus induced cytotoxicity after 5 days by MTT assay; format: functional, cell-based; details: Human immunodeficiency virus 1, 3B, MT4, 120 h; method in brief: as §1
[9] = system: Human immunodeficiency virus 1; test: Potency index, ratio of ETV EC50 to compound EC50 for HIV1 3B harboring reverse transcriptase E138K mutant infected in human MT4 cells; format: functional
[10] = Selectivity index, ratio of CC50 for human mock-infected MT4 cells to EC50 for wild type HIV1 3B harboring reverse transcriptase infected in human MT4 cells; format: toxicity, cell-based; details: MT4 cells (mock-infected for CC50, HIV-1 infected for EC50); method in brief: as §2
[11] = Cytotoxicity against human mock-infected MT4 cells assessed as reduction in cell viability after 5 days by MTT assay; format: toxicity, cell-based
Method in brief: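 Mock-infected MT-4 cells (6 × 10^5 cells/mL at seeding) with serial 5-fold compound dilutions in triplicate wells. Viability read by MTT after 5 days, absorbance at 540 and 690 nm, median OD of three wells. CC50 is the concentration reducing OD540 of mock-infected cells by 50%.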

[12] = Selectivity index, ratio of CC50 for human mock-infected MT4 cells to EC50 for HIV1 3B harboring reverse transcriptase F227L/V106A double mutant infected in human MT4 cells; format: toxicity, cell-based; details: MT4 cells (mock-infected for CC50, HIV-1 infected for EC50); method in brief: as §2
[13] = system: Human immunodeficiency virus 1; test: Potency index, ratio of ETV EC50 to compound EC50 for HIV1 3B harboring reverse transcriptase YI88L mutant infected in human MT4 cells; format: functional
[14] = system: Human immunodeficiency virus 1; test: Antiviral activity against HIV1 3B harboring reverse transcriptase Y181C mutant infected in human MT4 cells assessed as protection against virus induced cytotoxicity after 5 days by MTT assay; format: functional, cell-based; details: Human immunodeficiency virus 1, 3B, MT4, 120 h
Method in brief: as §1, with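 “wells.” for “wells. EC50 is the concentration giving 50% protection from viral cytopathogenicity.”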

[15] = Selectivity index, ratio of CC50 for human mock-infected MT4 cells to EC50 for HIV1 3B harboring reverse transcriptase Y188L mutant infected in human MT4 cells; format: toxicity, cell-based; details: MT4 cells (mock-infected for CC50, HIV-1 infected for EC50); method in brief: as §2
[16] = system: Human immunodeficiency virus 1; test: Potency index, ratio of ETV EC50 to compound EC50 for HIV1 3B harboring reverse transcriptase Y181C mutant infected in human MT4 cells; format: functional
[17] = system: Human immunodeficiency virus 1; test: Antiviral activity against HIV1 3B harboring reverse transcriptase L100I mutant infected in human MT4 cells assessed as protection against virus induced cytotoxicity after 5 days by MTT assay; format: functional, cell-based; details: Human immunodeficiency virus 1, 3B, MT4, 120 h; method in brief: as §1
[18] = system: Human immunodeficiency virus 1; test: Antiviral activity against HIV1 3B harboring reverse transcriptase E138K mutant infected in human MT4 cells assessed as protection against virus induced cytotoxicity after 5 days by MTT assay; format: functional, cell-based; details: Human immunodeficiency virus 1, 3B, MT4, 120 h; method in brief: as §1
[19] = system: Human immunodeficiency virus 1; test: Antiviral activity against wild type HIV1 3B harboring reverse transcriptase infected in human MT4 cells assessed as protection against virus induced cytotoxicity after 5 days by MTT assay; format: functional, cell-based; details: Human immunodeficiency virus 1, 3B, MT4, 120 h
Method in brief: as §1, with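 “wells.” for “wells. EC50 is the concentration giving 50% protection from viral cytopathogenicity.”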

[20] = Selectivity index, ratio of CC50 for human mock-infected MT4 cells to EC50 for HIV1 3B harboring reverse transcriptase E138K mutant infected in human MT4 cells; format: toxicity, cell-based; details: MT4 cells (mock-infected for CC50, HIV-1 infected for EC50); method in brief: as §2
[21] = system: Human immunodeficiency virus 1; test: Fold resistance, ratio of IC50 for recombinant HIV1 reverse transcriptase K103N/Y181C double mutant to IC50 for wild type HIV1 reverse transcriptase
Method in brief: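 Ratio of mutant to WT IC50. Recombinant WT and K103N/Y181C RT were assayed with a kit: template plus DIG-dUTP, biotin-dUTP and dTTP, with or without inhibitor, 1 h at 37 °C. Product was captured on streptavidin, detected with anti-DIG-POD and ABTS, and read at 405 nm. IC50 is the concentration inhibiting biotin-dUTP incorporation by 50%.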

[22] = target: Human immunodeficiency virus type 1 reverse transcriptase (Human immunodeficiency virus 1, UniProt Q72547, K103N/Y181C); test: Inhibition of recombinant HIV1 reverse transcriptase K103N/Y181C double mutant using DIG-dUTP/biotin-dUTP/dTTP assessed as suppression of biotin-dUTP incorporation after 1 hr by ELISA
[23] = Inhibition of recombinant wild type HIV1 reverse transcriptase using DIG-dUTP/biotin-dUTP/dTTP assessed as suppression of biotin-dUTP incorporation after 1 hr by ELISA; set-up: species or system Human immunodeficiency virus 1
Method in brief: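 Recombinant WT HIV-1 RT in a Roche colorimetric kit: template plus DIG-dUTP, biotin-dUTP and dTTP, ±inhibitor, 1 h at 37 °C. Product captured on streptavidin plate 1 h at 37 °C, anti-DIG-POD 1 h at 37 °C, ABTS developed at 25 °C, read at OD405. IC50 is the concentration inhibiting biotin-dUTP incorporation by 50%.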

SMILES	EC50 [1] [nM]	selectivity ratio [2]	selectivity ratio [3]	selectivity ratio [4]	selectivity ratio [5]	EC50 [6] [nM]	EC50 [7] [µM]	EC50 [8] [nM]	selectivity ratio [10]	CC50 at 120 h [11] [µM]	selectivity ratio [12]	EC50 [14] [nM]	selectivity ratio [15]	EC50 [17] [nM]	EC50 [18] [nM]	EC50 [19] [nM]	selectivity ratio [20]	Ratio IC50 [21]	IC50 [22] [nM]	IC50 [23] [nM]	also measured
Cc1cc(C#N)cc(C)c1Oc1nc(NC2CCN(Cc3ccc(C(N)=O)cc3)CC2)nc2ccsc12	10.7	1110	18100	8760	53800	1.8	> 95.4	8.6	66900	95.4	8860	5.3	11100	10.8	4.5	1.4	21300				Ratio EC50 [9]: 2; Ratio EC50 [13]: 2; Ratio EC50 [16]: 2
Cc1cc(C#N)cc(C)c1Oc1nc(NC2CCN(Cc3ccc(NS(C)(=O)=O)cc3)CC2)nc2ccsc12	32.2	261	9890	5020	35700	1.9	> 68.3	8.2	44200	68.3	2120	6.9	8870	13.6	6.9	1.5	9900				Ratio EC50 [9]: 2; Ratio EC50 [13]: 2; Ratio EC50 [16]: 2
Cc1cc(C)c(Oc2nc(NC3CCN(Cc4ccc(S(C)(=O)=O)cc4)CC3)nc3ccsc23)c(C)c1	23.9	12	118	143	548	6.2	> 3.42	32.2	595	3.42	81	28.9	106	23.9	18.2	5.7	187	3.84	2500	650	
Cc1cc(C#N)cc(C)c1Oc1nc(NC2CCN(Cc3ccncc3)CC2)nc2ccsc12	130	32	483	253	2090	9.9	> 20.6	55.3	2000	20.6	159	42.7	373	81.6	42.2	10.3	489	2.87	3740	1300	
Cc1cc(C#N)cc(C)c1Oc1nc(NC2CCN(Cc3ccc(F)cc3)CC2)nc2ccsc12	712	131	3740	1550	16200	8.7	≥ 141	44.8	18700	141	198	37.8	3140	90.9	34.4	7.5	4100	3.17	2570	810	
Cc1cc(C)c(Oc2nc(NC3CCN(Cc4ccncc4)CC3)nc3ccsc23)c(C)c1	133	27	230	101	777	7.3	> 5.65	37.1	747	5.65	42	24.6	152	56.1	20.9	7.6	270	6	1260	210	
Cc1cc(C)c(Oc2nc(NC3CCN(Cc4cccc(C#N)c4)CC3)nc3ccsc23)c(C)c1	392	≤ 3	89	36	445	38.7	> 17.2	143	819	17.2	44	193	120	476	50.9	21.1	339	5.25	5570	1060	
Cc1cc(C)c(Oc2nc(NC3CCN(Cc4ccc(F)cc4F)CC3)nc3ccsc23)c(C)c1	6610	< 1	21	11	86	163	> 14	787	380	14	2	660	18	1240	174	36.8	80	30	46400	1600	
Cc1cc(C#N)cc(C)c1Oc1nc(NC2CCN(Cc3ccc(S(C)(=O)=O)cc3)CC2)nc2ccsc12	44	50	622	306	1800	12	> 22.3	41	1000	22.3	507	36	543	73	39	22.1	566	1.87	2830	1510	
